Measurements: ChEMBL document CHEMBL4480390, “Cink4T, a quinazolinone-based dual inhibitor of Cdk4 and tubulin polymerization, identified via ligand-based virtual screening, for efficient anticancer therapy” (Eur J Med Chem, 2019)
The source made the active and inactive calls. The calls are words filed in the database; no cut-off is given here.

Columns and labels:
Tubulin (Sus scrofa) [1] = target: T1, Tubulin (Sus scrofa) (UniProt P02554+P02550); test: Inhibition of porcine tubulin polymerization at 3 uM incubated for 1 min by fluorescence based assay; assay type: protein assay
[2] = target: Cyclin-dependent kinase 4/cyclin D1 (Homo sapiens) (UniProt P11802+P24385); test: Inhibition of recombinant human N-terminal GST-tagged CDK4 (S4 to E303 residues)/Cyclin D1 (Q4 to I295 residues) expressed in sf9 cells at 10 uM using RBCTF as substrate measured after 1 hr by ADP-glo luminescence assay relative to control
[3] = target: CDK9/cyclin T1 (Homo sapiens) (UniProt O60563+P50750); test: Inhibition of N-terminal GST-HIS6 fusion protein tagged human full length CDK9 (M1 to F372 residues)/N-terminal HIS6-fused human Cyclin-T1 (M1 to K726 residues) expressed in Sf9 cells at 10 uM using RBCTF as substrate measured after 1 hr by ADP-glo luminescence assay relative to control
In short: (§1)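 ADP-Glo kinase assay with 200 ng Cdk-cyclin enzyme, ATP (125 µM in 2.5x mix) and 25 µg substrate (RBCTF or RBER-CHKtide, per Cdk). Buffer: Tris, MgCl2, BSA, DTT, MnCl2 cofactor, DMSO. Reaction 1 h at 21°C; ADP-Glo 40 min, then detection reagent 40 min. Luminescence read. IC50 by 4-parameter fit; three independent experiments.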

[4] = target: Cyclin-dependent kinase 4/cyclin D1 (Homo sapiens, UniProt P11802); test: Inhibition of recombinant human N-terminal GST-tagged CDK4 (S4 to E303 residues)/Cyclin D1 (Q4 to I295 residues) expressed in sf9 cells using RBCTF as substrate measured after 1 hr by ADP-glo luminescence assay
In short: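 ADP-Glo luminescence assay of Cdk4–cyclin D1 with RBCTF substrate, 200 ng enzyme, ATP 125 µM (2.5x working mix), Tris/MgCl2/BSA/DTT/MnCl2 buffer, 1 h at 21°C, then two 40-min reagent steps. IC50 from a four-parameter variable-slope sigmoidal fit of inhibition against concentration; mean ± SD from three independent experiments.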

CDK2/Cyclin A2 = CDK2/Cyclin A2 (Homo sapiens, UniProt P24941); test: Inhibition of human full length N-terminal GST-fused CDK2 (M1 to L298 residues)/human full length Cyclin-A2 (M1 to L432 residues) expressed in Sf9 cells using histone H1 as substrate measured after 1 hr by ADP-glo luminescence assay
[5] = target: Cyclin-dependent kinase 1/cyclin B1 (Homo sapiens, UniProt P06493); test: Inhibition of recombinant human N-terminal GST/His6-tagged CDK1 (M1 to M297 residues)/CyclinB1 (M1 to V433 residues) expressed in Sf9 insect cells using RBCTF as substrate measured after 1 hr by ADP-glo luminescence assay
CDK9/cyclin T1 = CDK9/cyclin T1 (Homo sapiens, UniProt P50750); test: Inhibition of N-terminal GST-HIS6 fusion protein tagged human full length CDK9 (M1 to F372 residues)/N-terminal HIS6-fused human Cyclin-T1 (M1 to K726 residues) expressed in Sf9 cells using RBCTF as substrate measured after 1 hr by ADP-glo luminescence assay
CDK6/cyclin D1 = CDK6/cyclin D1 (Homo sapiens, UniProt Q00534); test: Inhibition of CDK6/cyclin D1 (unknown origin) using RBER-CHKtide as substrate measured after 1 hr by ADP-glo luminescence assay; assay type: protein-complex assay; in short: as §1
Cytochrome P450 1A1 = target: T2, Cytochrome P450 1A1 (Homo sapiens, UniProt P04798); test: Inhibition of recombinant human CYP1A1 expressed in baker's yeast-derived microsomes using 7-ethoxyresorufin as substrate by fluorescence assay; assay type: ADME
T2 sequence (P04798 whole entry): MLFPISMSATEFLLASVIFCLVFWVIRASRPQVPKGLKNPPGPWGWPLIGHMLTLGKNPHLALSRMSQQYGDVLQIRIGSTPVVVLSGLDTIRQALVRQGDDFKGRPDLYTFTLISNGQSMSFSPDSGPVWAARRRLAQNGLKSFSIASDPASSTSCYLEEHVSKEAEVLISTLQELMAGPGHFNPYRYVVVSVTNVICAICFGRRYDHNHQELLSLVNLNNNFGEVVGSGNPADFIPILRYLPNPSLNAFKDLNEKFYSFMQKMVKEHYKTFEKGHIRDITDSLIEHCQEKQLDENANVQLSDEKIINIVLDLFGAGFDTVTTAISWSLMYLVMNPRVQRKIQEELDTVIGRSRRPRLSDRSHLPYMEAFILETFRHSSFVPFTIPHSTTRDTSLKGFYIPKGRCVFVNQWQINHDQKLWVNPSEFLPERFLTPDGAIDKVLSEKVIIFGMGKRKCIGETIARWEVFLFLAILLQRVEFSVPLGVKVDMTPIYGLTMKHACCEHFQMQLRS

Cytochrome P450 1A2 = target: T3, Cytochrome P450 1A2 (Homo sapiens, UniProt P05177); test: Inhibition of recombinant human CYP1A2 expressed in baker's yeast-derived microsomes using 3-cyano-7-ethoxycoumarin as substrate by fluorescence assay; assay type: ADME
T3 sequence (P05177 whole entry): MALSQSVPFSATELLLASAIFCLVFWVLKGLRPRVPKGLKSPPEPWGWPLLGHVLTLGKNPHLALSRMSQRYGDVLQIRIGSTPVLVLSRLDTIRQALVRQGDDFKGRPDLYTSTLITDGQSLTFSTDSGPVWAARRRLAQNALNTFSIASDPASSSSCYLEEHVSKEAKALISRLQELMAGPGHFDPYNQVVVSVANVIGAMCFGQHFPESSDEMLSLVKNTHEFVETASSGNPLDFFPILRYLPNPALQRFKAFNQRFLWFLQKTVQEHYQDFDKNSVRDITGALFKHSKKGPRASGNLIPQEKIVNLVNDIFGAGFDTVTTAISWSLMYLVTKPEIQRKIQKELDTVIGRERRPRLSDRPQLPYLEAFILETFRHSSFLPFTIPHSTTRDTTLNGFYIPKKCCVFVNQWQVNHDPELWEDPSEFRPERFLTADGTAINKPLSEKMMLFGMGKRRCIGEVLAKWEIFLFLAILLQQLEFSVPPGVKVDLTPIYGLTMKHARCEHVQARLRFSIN

Cytochrome P450 1B1 = target: T4, Cytochrome P450 1B1 (Homo sapiens, UniProt Q16678); test: Inhibition of recombinant human CYP1B1 expressed in baker's yeast-derived microsomes using 7-ethoxyresorufin as substrate by fluorescence assay
T4 sequence (Q16678 whole entry): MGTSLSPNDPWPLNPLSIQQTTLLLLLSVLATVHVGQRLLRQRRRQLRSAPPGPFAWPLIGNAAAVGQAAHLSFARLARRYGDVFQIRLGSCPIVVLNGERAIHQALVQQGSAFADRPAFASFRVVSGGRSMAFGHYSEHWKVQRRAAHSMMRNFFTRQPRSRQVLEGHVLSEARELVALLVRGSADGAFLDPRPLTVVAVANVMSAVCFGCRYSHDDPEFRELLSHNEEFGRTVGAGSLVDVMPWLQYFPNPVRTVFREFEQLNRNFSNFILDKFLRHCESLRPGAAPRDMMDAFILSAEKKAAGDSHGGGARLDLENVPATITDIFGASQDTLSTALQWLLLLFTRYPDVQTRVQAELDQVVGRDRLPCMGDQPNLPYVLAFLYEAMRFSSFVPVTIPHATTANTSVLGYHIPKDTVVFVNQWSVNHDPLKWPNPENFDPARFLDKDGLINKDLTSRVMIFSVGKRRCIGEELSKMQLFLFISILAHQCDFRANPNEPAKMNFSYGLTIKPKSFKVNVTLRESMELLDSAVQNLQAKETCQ

Tubulin (Sus scrofa) [6] = target: T1, Tubulin (Sus scrofa); test: Inhibition of porcine tubulin polymerization at 5 uM incubated for 1 min by fluorescence based assay; assay type: protein assay
In short: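 Compounds added from 10x stocks in duplicate and warmed at 37°C ≤1 min. Ice-cold tubulin pre-mix then added. Fluorescent reporter read at ex 360/em 460 nm for 60 min. Paclitaxel served as enhancer control, CaCl2 as inhibitor control.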

A549 = test: cells; conditions: Homo sapiens, A549, 72 h
Calu-1 = test: cells; conditions: Homo sapiens, Calu-1, 72 h
MDA-MB-468 = test: cells; conditions: Homo sapiens, MDA-MB-468, 72 h
T47D = test: cells; conditions: Homo sapiens, 72 h

Structure (SMILES): CC[C@]1(O)C[C@@H]2CN(CCc3c([nH]c4ccccc34)[C@@](C(=O)OC)(c3cc4c(cc3OC)N(C)[C@H]3[C@@](O)(C(=O)OC)[C@H](OC(C)=O)[C@]5(CC)C=CCN6CC[C@]43[C@@H]65)C2)C1
- inhibition (Tubulin (Sus scrofa) [1]): Active

Structure (SMILES): CC(=O)O[C@H]1C(=O)[C@@]2(C)[C@H]([C@H](OC(=O)c3ccccc3)[C@]3(O)C[C@H](OC(=O)[C@H](O)[C@@H](NC(=O)c4ccccc4)c4ccccc4)C(C)=C1C3(C)C)[C@]1(OC(C)=O)CO[C@@H]1C[C@@H]2O
- inhibition (Tubulin (Sus scrofa) [1]): inactive

Structure (SMILES): COc1ccc(-c2nc3ccccc3c(=O)[nH]2)cc1OCC(=O)NC1CCCCC1
- inhibition [2]: 76%
- inhibition [3]: 8%
- IC50 [4]: 3.8 µM
- IC50 (CDK2/Cyclin A2): > 100 µM
- IC50 [5]: > 50 µM
- IC50 (CDK9/cyclin T1): > 50 µM
- IC50 (CDK6/cyclin D1): > 100 µM
- IC50 (Cytochrome P450 1A1): > 5 µM
- IC50 (Cytochrome P450 1A2): > 5 µM
- IC50 (Cytochrome P450 1B1): > 5 µM
- inhibition (Tubulin (Sus scrofa) [6]): Active
- EC50 (A549): 7.5 µM
- EC50 (Calu-1): 9.8 µM
- EC50 (MDA-MB-468): > 50 µM
- EC50 (T47D): 8.2 µM

Structure (SMILES): COc1ccccc1NC(=O)COc1ccc(-c2nc3ccccc3c(=O)[nH]2)cc1OC
- inhibition [2]: 89%
- IC50 [4]: 1.5 µM
- IC50 (CDK2/Cyclin A2): > 50 µM
- IC50 [5]: > 50 µM
- IC50 (CDK9/cyclin T1): > 100 µM
- IC50 (CDK6/cyclin D1): > 100 µM
- IC50 (Cytochrome P450 1A1): > 5 µM
- IC50 (Cytochrome P450 1A2): > 5 µM
- IC50 (Cytochrome P450 1B1): > 5 µM
- inhibition (Tubulin (Sus scrofa) [6]): Active
- EC50 (A549): 3 µM
- EC50 (Calu-1): 6 µM
- EC50 (MDA-MB-468): > 50 µM
- EC50 (T47D): 4 µM
